Test results taken from publication PMC6554731 (Bioorganic & medicinal chemistry, 2019).

How the values were obtained:
[1] = target: T1, human Ero1α (Homo sapiens, UniProt Q96HE7, C104A/C131A/C166A); assay: Amplex Red/Ero1α catalytic assay; format: biochemical
T1 sequence (Q96HE7 22-468 C104A/C131A/C166A): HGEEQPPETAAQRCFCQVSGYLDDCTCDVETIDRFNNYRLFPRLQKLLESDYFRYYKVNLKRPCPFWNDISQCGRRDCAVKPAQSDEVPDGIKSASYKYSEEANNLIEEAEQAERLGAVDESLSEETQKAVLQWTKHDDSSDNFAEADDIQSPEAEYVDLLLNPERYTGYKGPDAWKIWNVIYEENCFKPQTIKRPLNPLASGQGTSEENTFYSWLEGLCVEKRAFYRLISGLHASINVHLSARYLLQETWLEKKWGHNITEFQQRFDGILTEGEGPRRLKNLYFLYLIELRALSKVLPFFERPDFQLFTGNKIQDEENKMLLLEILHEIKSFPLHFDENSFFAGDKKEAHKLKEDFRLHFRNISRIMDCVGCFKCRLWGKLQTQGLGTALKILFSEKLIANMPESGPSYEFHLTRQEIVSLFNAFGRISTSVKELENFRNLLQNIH
How it was run: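 Hyperactive His-tagged human Ero1α (residues 22–468) expressed in E. coli BL21(DE3)RIL, Ni-NTA purified, oxidised with ferricyanide, monomeric gel-filtration fraction; 0.0625 mg/mL enzyme with HRP, 25 μM Amplex Red, human PDI (18–479) substrate 0.250–0.008 mg/mL, test compound 200–0.01 μM, 50 mM sodium phosphate pH 7.4; 30 min, 37 °C; fluorescence Ex 530/Em 590; two experiments in triplicate.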

[2] = tested on: Ero1L; conditions: cited from earlier work
[3] = tested on: U266 cells; assay: Western blot analysis of ER stress markers; format: cell-based; conditions: U266, 2, 4 and 8 h
How it was run: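 U266 lysates taken after 2, 4 and 8 h with DMSO or test compound, run on 8–10% SDS-PAGE and transferred to PVDF. Membranes blocked 1 h at room temperature in 5% milk/TBST, probed overnight at 4 °C for p-eIF2α, ATF4, ATF6 and β-actin, then HRP secondary for 1 h. Chemiluminescent detection; n=3 independent assays.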

[4] = tested on: normal PBMCs; assay: Cell death in normal PBMCs; format: cell-based; conditions: data not shown
[5] = Solubility observations; format: physicochemical
[6] = tested on: U266 cells; assay: Annexin V/propidium iodide double-staining assay; format: cell-based; conditions: 25 μM, 18 h
How it was run: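 U266 cells exposed to DMSO vehicle or 25 μM test compound for 18 h, then washed in ice-cold PBS and stained with Annexin V-FITC/PI in binding buffer for 15 min at 37 °C in the dark. Flow cytometry counted at least 10,000 cells per sample. Means ± SD from three independent experiments.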

CC1=NN(c2ccccc2)C(=O)/C1=C/c1ccc(-c2cccc(Br)c2)o1 [AK968]
Activity against Ero1L (derivative screen, Supplementary Fig. 2) [1]: inactive

CC1=NN(c2ccc(C)cc2)C(=O)/C1=C/c1ccc(-c2ccc(C(=O)O)cc2)o1 [AN968]
Activity against Ero1L (derivative screen, Supplementary Fig. 2) [1]: marginally active

O=C(O)c1cc(N2N=C(C(F)(F)F)/C(=C/c3ccc(-c4ccccc4)o3)C2=O)ccc1Cl [EN460]
Inhibition of the Ero1L enzyme [2]: low micromolar range
ATF4 level [3]: modest increase
full length ATF6 level [3]: reduced levels
p-eIF2α level [3]: robust increase
Cell death in normal PBMCs [4]: sufficient to induce cell death
Solubility [5]: poor solubility
Reachable concentration in vitro ([5]; limited by poor solubility): ≤ 200 µM
Mode of Ero1L inhibition ([1]; increasing substrate PDI with different EN460 concentrations): competitive
Km ([1]; substrate PDI, with EN460): increased
Vmax ([1]; substrate PDI, with EN460): largely stated the same
Apoptosis (Annexin V positive cells) [6]: induces apoptosis

[N-]=[N+]=Nc1cccc(-c2ccc(/C=C3/C(=O)N(c4ccc(Cl)c(C(=O)O)c4)N=C3C(F)(F)F)o2)c1 [PB-10, (E)-5-(4-((5-(3-azidophenyl)furan-2-yl)methylene)-5-oxo-3-(trifluoromethyl)-4,5-dihydro-1H-pyrazol-1-yl)-2-chlorobenzoic acid]
Solubility [5]: comparable in solubility to EN460

[N-]=[N+]=Nc1ccc(-c2ccc(/C=C3/C(=O)N(c4ccc(Cl)c(C(=O)O)c4)N=C3C(F)(F)F)o2)cc1 [PB-11, (E)-5-(4-((5-(4-azidophenyl)furan-2-yl)methylene)-5-oxo-3-(trifluoromethyl)-4,5-dihydro-1H-pyrazol-1-yl)-2-chlorobenzoic acid]
Solubility in physiological buffers ([5]; e.g. PBS pH 7.4): less soluble
